Compound activity from PubChem BioAssay.
TRPC4 block – inhibitors of mouse TRPC4 channel | B-score at 10 µM | AID 2247 | Q9QUQ5 | HEK293 TRPC4beta/mu-opioid, DAMGO-evoked Fluo4 calcium flux; stronger effect = lower value | actives 0.39% (n = 300,000);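 active = B-score over 3 SD under the library average, no early fluorescence shift, positive overall ratio signal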
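Test system – stable TRPC4beta/mu-opioid receptor HEK293 cells · Probe or stimulus – DAMGO, a submaximal dose followed by a maximal one · Dosing – one concentration per compound · Signal – Fluo4 calcium fluorescence by kinetic imaging, 5 s 1 Hz baseline · Evaluation – per-well B score of integrated baseline-normalized Fluo4 ratio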
TRPC4 act – opens the mouse TRPC4 cation channel | Q9QUQ5 | HEK293 TRPC4beta/mu-opioid, Fluo4 calcium fluorescence; stronger effect = higher value | B-score at 10 µM | actives 0.49% (n = 310,000) | AID 2237;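 active = B-score above 5 SD of library B-scores, and initial fluorescence ratio not above library mean plus 5 SD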;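 also: positive B-score marks a calcium rise read as TRPC4 activation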
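Incubation: 45 min room-temperature Fluo4 loading, 110 s read / System: HEK293 cells stably co-expressing mouse TRPC4beta and mu-opioid receptor / Signal: Fluo4 fluorescence, kinetic / Control set: buffer (low) and maximal DAMGO (high) / Measure: integrated baseline-normalised fluorescence ratio, converted to per-well B score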
TRPC6 activator – activators of mouse TRPC6 channel. Q61143. HEK293-TRPC6 membrane potential dye fluorescence; stronger effect = higher value. B-score at 10 µM. actives 0.13% (n = 310,000);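 active = B-score of the integrated fluorescence ratio above library mean plus 3 SD, and starting fluorescence ratio within library mean plus 5 SD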;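 also: higher score means more depolarization so channel activation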
Target sequence (Q61143 whole entry, looked up): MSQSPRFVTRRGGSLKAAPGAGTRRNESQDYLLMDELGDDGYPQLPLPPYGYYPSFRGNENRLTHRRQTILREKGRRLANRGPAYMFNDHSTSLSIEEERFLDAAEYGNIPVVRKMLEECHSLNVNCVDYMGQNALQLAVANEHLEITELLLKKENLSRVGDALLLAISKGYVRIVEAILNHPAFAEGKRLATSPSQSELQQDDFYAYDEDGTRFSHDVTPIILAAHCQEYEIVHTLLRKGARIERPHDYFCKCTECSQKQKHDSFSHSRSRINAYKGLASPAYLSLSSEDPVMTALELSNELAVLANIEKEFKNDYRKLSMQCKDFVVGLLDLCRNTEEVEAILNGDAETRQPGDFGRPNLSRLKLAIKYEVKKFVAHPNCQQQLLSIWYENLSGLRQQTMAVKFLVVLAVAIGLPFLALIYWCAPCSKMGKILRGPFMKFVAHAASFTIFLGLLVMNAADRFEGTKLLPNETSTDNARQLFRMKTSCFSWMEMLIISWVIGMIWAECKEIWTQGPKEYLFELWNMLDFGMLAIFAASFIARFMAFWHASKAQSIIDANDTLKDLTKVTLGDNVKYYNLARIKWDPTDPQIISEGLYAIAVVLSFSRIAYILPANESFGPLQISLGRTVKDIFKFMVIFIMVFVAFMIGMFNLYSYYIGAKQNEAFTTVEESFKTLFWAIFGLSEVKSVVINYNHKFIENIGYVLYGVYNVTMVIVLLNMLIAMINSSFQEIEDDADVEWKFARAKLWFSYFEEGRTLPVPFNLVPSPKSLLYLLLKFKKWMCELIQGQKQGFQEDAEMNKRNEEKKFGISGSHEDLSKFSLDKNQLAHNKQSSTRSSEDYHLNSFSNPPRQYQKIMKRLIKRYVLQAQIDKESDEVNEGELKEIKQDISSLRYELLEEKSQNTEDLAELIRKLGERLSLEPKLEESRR
TRPC6 inhibitor – mouse TRPC6 channel inhibition; Q61143; HEK293-TRPC6, membrane potential dye, ACh-evoked depolarization; stronger effect = lower value; B-score at 10 µM; actives 1.1% (n = 310,000); AID 2553;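 active = B-score under library mean minus 3 SD, initial fluorescence not abnormally high, positive integrated signal ratio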;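 also: B-score derived from integrated fluorescence ratio over the kinetic read; more negative B-score means stronger inhibition of depolarization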
TRPC4 potent – allosterically enhances the mouse TRPC4 cation channel | actives 0.42% (n = 310,000) | B-score at 10 µM | HEK293 TRPC4beta/mu-opioid, DAMGO EC20, Fluo-4 Ca2+ flux; stronger effect = higher value | AID 2227;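 active = B-score of calcium response area above 5 SD of library B-scores, with initial fluorescence ratio within 5 SD of library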;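 also: B-score of integrated fluorescence ratio over time as area under calcium response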
TRPC4 sel inh 2 – second selectivity test of TRPC6 inhibitors: effect on mouse TRPC4; inhibition, % at 10 µM; HEK293 TRPC4/MOR, membrane potential dye fluorescence; channel activated by saturating DAMGO dose; shares compounds with TRPC6 inhibitor; actives 42% (n = 920); AID 2776;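 active = compounds whose fluorescence signal differed from control wells by over 3 SD, either direction, in both duplicate plates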
TRPC4 spec – mouse TRPC4 off-target activity of TRPC6 inhibitors; shares compounds with TRPC6 inhibitor; activity change, negative = inhibition, % at 10 µM; AID 2777; HEK293 TRPC4/mu-opioid, membrane potential fluorescence; actives 61% (n = 920);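 active = rise or fall in signal beyond 3 SD of buffer-only wells in both replicate plates, either sign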;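 also: integrated kinetic ratio of fluorescence range over baseline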
HEK293 MPD ctr 2-1 – second counter-screen for TRPC6 inhibitors: parental HEK293 cells; parental HEK293 membrane potential dye fluorescence; maximal acetylcholine challenge after compound addition; actives 31% (n = 920); signal change vs control, % at 10 µM; AID 2779; shares compounds with TRPC6 inhibitor;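 active = membrane potential signal moving either way by over 3 SD of the maximum-effect control, in both duplicate plates, meaning non-specific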
HEK293 MPD ctr-1 – parental HEK293 nonspecific activity of TRPC6 inhibitors | shares compounds with TRPC6 inhibitor | parental HEK293 membrane potential dye fluorescence | membrane potential signal change, % at 10 µM | actives 60% (n = 920);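 active = membrane potential signal shifting up or down by more than 3 SD of buffer-only wells, on both duplicate plates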
HEK293 MPD ctr-2 – parental HEK293 nonspecific activity of TRPC6 modulators. shares compounds with TRPC6 inhibitor. membrane potential dye fluorescence. membrane potential signal change, % at 10 µM. actives 51% (n = 2,400). AID 488924;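 active = membrane potential signal moves up or down beyond 5 SD from buffer-only wells, on both duplicate plates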
HEK293 MPD ctr 2-2 – second counter-screen for TRPC6 modulators: effect in parental HEK293 cells; shares compounds with TRPC6 inhibitor; AID 488926; actives 14% (n = 2,400); inhibition, % at 10 µM; membrane potential dye fluorescence; after compound, maximal acetylcholine stimulation;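 active = membrane potential signal drops by more than 5 SD from the mean control signal, in both duplicate plates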;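 also: plate controls were acetylcholine ECmax control wells for no effect and buffer only wells for full effect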
TRPC4 ctr mod – tests whether TRPC6 modulators also affect mouse TRPC4 | shares compounds with TRPC6 inhibitor | HEK293 TRPC4/mu-opioid, membrane potential fluorescence | percent change from control (negative = decrease, positive = increase), % at 10 µM | actives 69% (n = 2,400) | AID 488927;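 active = membrane potential signal moved up or down beyond 5 SD of buffer control wells, in both duplicate plates, actives on both sides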;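 also: plate controls were assay buffer wells for no effect and DAMGO maximal-effect wells for full effect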
TRPC4 ctr inh 2 – second check of whether TRPC6 modulators also affect mouse TRPC4; shares compounds with TRPC6 inhibitor; HEK293 TRPC4/mu-opioid, membrane potential dye fluorescence; stimulated with maximal-effect DAMGO; inhibition, % at 10 µM; actives 55% (n = 2,400); AID 488928;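 active = drop in membrane potential signal beyond 5 SD of the control wells in both duplicate plates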;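 also: TRPC4 counter screen for TRPC6 hits run under conditions tuned for TRPC6 not TRPC4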
TRPC6 block conf – mouse TRPC6 inhibitor confirmation. shares compounds with TRPC6 inhibitor. HEK293-TRPC6, membrane potential dye, ACh-evoked depolarization. inhibition, % at 10 µM. actives 43% (n = 3,300);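 active = fluorescence ratio falls more than 5 SD below the full-stimulation control mean, in both duplicate runs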;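 also: integrated fluorescence ratio of peak minus minimum over baseline after agonist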
TRPC6 act confirm – mouse TRPC6 activator confirmation; actives 11% (n = 2,800); HEK293-TRPC6 membrane potential dye fluorescence, FDSS; AID 488961; shares compounds with TRPC6 inhibitor; activation, % at 10 µM;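 active = ratio signal rise beyond 5 SD above unstimulated control wells' mean, seen in both duplicate runs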;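 also: plate controls were buffer EC0 wells for no effect and acetylcholine ECmax response for full effect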
Starred values were filed as active, the others as inactive; i = inactive; nt = not tested or not shown. Shown are actives, neighbours in structure and some others; about 2.3% of the full set was active somewhere.

SMILES	TRPC4 block	TRPC4 act	TRPC6 activator	TRPC6 inhibitor	TRPC4 potent	TRPC4 sel inh 2	TRPC4 spec	HEK293 MPD ctr 2-1	HEK293 MPD ctr-1	HEK293 MPD ctr-2	HEK293 MPD ctr 2-2	TRPC4 ctr mod	TRPC4 ctr inh 2	TRPC6 block conf	TRPC6 act confirm
CC(=O)N(C)c1ccc(NC(=O)c2ccc([N+](=O)[O-])cc2Cl)cc1	i	i	i	i	i	nt	nt	nt	nt	nt	nt	nt	nt	nt	nt
CC(C)CN=c1cc(-c2ccccc2)oc2ccc(Cl)cc12	i	i	i	-7.4*	i	76%*	-14%*	i	-268%*	nt	nt	nt	nt	i	i
CCCCc1ccc(/C(C)=N/Nc2cc(N3CCOCC3)nc(C)n2)cc1	i	i	i	-5.2*	i	nt	nt	nt	nt	i	i	i	i	i	i
CN(C)CCCN(C(=O)c1cc2ccccc2oc1=O)c1nc2c(F)cccc2s1	i	i	i	-6.5*	i	nt	nt	nt	nt	i	i	-22%*	88%*	70%*	i
CCCCCCc1ccc(N2C[C@H](CCCCC)[C@@H](CC(=O)NCc3ccc(OC)cc3)C2=O)cc1	i	i	17*	i	i	nt	nt	nt	nt	472%*	i	84%*	i	i	95%*
O=C(C1CC1)N1CCCC(c2ccc(Cl)cc2)=N1	i	i	i	-7*	i	i	9.6%*	i	5.5%*	nt	nt	nt	nt	i	nt
O=C(NC(=S)NC1CCSC1=O)c1cccs1 (stereo not given)	i	i	i	-6.4*	i	nt	nt	nt	nt	i	i	i	i	i	i
CCc1nnc(NC(=O)CSc2nnc(CNc3ccc(C)cc3)n2C)s1	i	i	i	i	i	nt	nt	nt	nt	nt	nt	nt	nt	nt	nt
CCN(CC)CCNc1nc2cc(OC)c(OC)cc2c2nc(-c3ccccc3)nn12	i	i	i	-12*	i	38%*	-33%*	32%*	-384%*	nt	nt	nt	nt	76%*	i
Cn1c(=O)n(C)c2cc([N+](=O)[O-])c(N3CCN(CCO)CC3)cc21	i	i	i	-6.8*	i	nt	nt	nt	nt	-370%*	70%*	-50%*	42%*	44%*	i
CCOC(=O)C1CCN(C(=O)c2ccccc2Oc2ccccc2)CC1	i	i	i	i	i	nt	nt	nt	nt	nt	nt	nt	nt	nt	nt
CC(C)C[C@@H](CC#N)N1CCN(Cc2ccccc2)CCC1=O	i	i	i	i	i	nt	nt	nt	nt	nt	nt	nt	nt	nt	nt
